Published values gathered from unrelated publications.
Compare with care: the assays were run in different laboratories.
Observed: haemolysis
Host: human

Oc1ccc(Cl)cc1C=NNc1nc(-c2ccc(F)cc2)cs1
haemolysis (10 µM; 30 min; pH 7.4): 3.11%

C[C@@H]1[C@H](O)[C@@H](C)/C=C/C=C/C=C/C=C/C=C/C=C/C=C/[C@H](O[C@@H]2O[C@H](C)[C@@H](O)[C@H](N)[C@@H]2O)C[C@@H]2O[C@](O)(C[C@@H](O)C[C@@H](O)[C@H](O)CC[C@@H](O)C[C@@H](O)CC(=O)O[C@H]1C)C[C@H](O)[C@H]2C(=O)O
haemolysis (8 µg/mL; 1 h): 102%

CCCCCCCCCCCCNCc1ccc(CNC(=O)c2csc3nc[nH]c(=O)c23)cc1
haemolysis (100 µM; 1 h): ~3%

c1ccc(CN(CCN(Cc2ccccn2)Cc2ccccn2)Cc2ccccn2)nc1
haemolysis (200 µM; 1 h; pH 7.2): ≤ 1%

NCCc1ccc(Oc2ccc(-c3noc(-c4ccc(O)cc4)n3)cc2)cc1
haemolysis (4 µg/mL; 1 h): 2.5%

Fc1ccc(-c2csc(NN=Cc3cccs3)n2)cc1
haemolysis (10 µM; 30 min; pH 7.4): 11.4%

CCN(CC)CCCC(C)Nc1ccnc2cc(Cl)ccc12 (stereo not shown)
haemolysis (100 mM; 45 min): 28.7%

C=C1CC[C@@H]2[C@](C)(CCC[C@]2(C)C(=O)O)[C@H]1CC/C(C)=C/C(=O)O
haemolysis (350 µg/mL; 3 h): 50%

O=C(O)CN(CCN(CC(=O)O)CC(=O)O)CC(=O)O
haemolysis (200 µM; 1 h; pH 7.2): ≤ 1%

COc1c(F)cccc1C=NNc1nc(-c2ccc(F)cc2)cs1
haemolysis (50 µM; 30 min; pH 7.4): 20%

C=C1CC[C@@H]2C(C)(C)CCC[C@@]2(C)[C@@H]1CC/C(C)=C/C(=O)OC
haemolysis (500 µg/mL; 3 h): 50%

Cc1ccc(C=NNc2nc(-c3ccc(F)cc3)cs2)o1
haemolysis (10 µM; 30 min; pH 7.4): 1.2%

OC(Cn1cncn1)(Cn1cncn1)c1ccc(F)cc1F
haemolysis (2 µg/mL; 1 h): 3.79%
